# Data taken from ChEMBL document CHEMBL1124697, “A new family of water-soluble, third generation antitumor platinum complexes” (J Med Chem, 1989).
# “And” between values parts separate entries of the source, which are not always exact repeats. Identical values can stand only once. The source made the active and inactive calls.
# Tests used:
# B16 [1] = test: Percent increase in life span when compound administered at 12.5 mg/kg against B-16 melanoma cells in […] mice; type: functional; conditions: Mus musculus
# Method in brief: (§1)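 Median % increase in life span versus controls and % survivors are recorded at the optimal dose. ILS ≥25% counts as active, and a ≥15% reduction in ILS or body weight counts as toxic.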
# B16 [2] = test: Percent increase in life span when compound administered at 25 mg/kg against B-16 melanoma cells in […] mice; type: functional, organism-based; design: dose 25 mg/kg; conditions: Mus musculus
# Method in brief: (§2)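 B-16 melanoma in […] mice; compounds given ip daily on days 1–9 relative to tumor inoculation, animals followed 60 days. Read-out median % increase in life span over controls at optimal dose with % survivors; activity threshold ILS ≥25%; ≥15% reduction in ILS or body weight versus controls rated toxic.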
# L1210 [3] = test: Percent increase in life span when compound administered at 50 mg/kg against L1210 cisplatin resistant leukemia cells in BDF1 mice; type: functional, organism-based; design: dose 50 mg/kg; conditions: Mus musculus
# Method in brief: (§3)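 BDF1 mice bearing P388, L1210 or cisplatin-resistant L1210 leukemia; ip dosing on days 1, 5 and 9 relative to tumor inoculation, 30-day observation. Median % ILS over controls at optimal dose plus % survivors; ≥25% ILS counted as active, ≥15% reduction in ILS or body weight over controls rated toxic.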
# B16 [4] = test: Percent survivors when compound administered at 12.5 mg/kg against B-16 melanoma cells in […] mice; type: functional; conditions: Mus musculus; method in brief: as §1
# Colon 26 [5] = test: Percent in life span when compound administered at 100 mg/kg againstColon 26 cells in balb/C mice; type: functional, organism-based; design: dose 100 mg/kg; conditions: Mus musculus
# Method in brief: (§4)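 Colon 26 in Balb/C mice. Test agents given ip on days 1, 5 and 9 relative to tumor inoculation; mice observed 30 days. Median % increase in life span at optimal dose, with % survivors noted; ILS ≥25% over controls required for activity; ILS or body weight reduced ≥15% versus controls rated toxic.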
# L1210 [6] = test: Percent survivors when compound administered at 50 mg/kg against L1210 cisplatin resistant leukemia cells in BDF1 mice; type: functional, organism-based; design: dose 50 mg/kg; conditions: Mus musculus
# Method in brief: (§5)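 BDF1 mice inoculated with P388, L1210 or cisplatin-resistant L1210 leukemia. Compound given ip on days 1, 5 and 9 relative to tumor inoculation, and mice observed for 30 days. Median % increase in life span over controls and % survivors are reported at the optimal dose. Activity requires ILS ≥25%. Toxicity is rated when ILS or body weight is reduced by ≥15%.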
# L1210 [7] = test: Percent survivors when compound administered at 50 mg/kg against L1210 leukemia cells in BDF1 mice; type: functional, organism-based; design: dose 50 mg/kg; conditions: Mus musculus; method in brief: as §5
# Colon 26 [8] = test: Percent survivors when compound administered at 50 mg/kg againstColon 26 cells in balb/C mice; type: functional, organism-based; design: dose 50 mg/kg; conditions: Mus musculus
# Method in brief: (§6)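 Colon 26 tumor in Balb/C mice. Dosing ip on days 1, 5 and 9 after tumor inoculation, with a 30-day observation period. Readouts are median % increase in life span over control mice and % survivors, given at the optimal dose. Activity threshold is ILS ≥25%. A ≥15% drop in ILS or body weight is rated toxic.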
# L1210 [9] = test: Percent increase in life span when compound administered at 50 mg/kg against L1210 leukemia cells in BDF1 mice; type: functional, organism-based; design: dose 50 mg/kg; conditions: Mus musculus; method in brief: as §3
# Colon 26 [10] = test: Percent survivors when compound administered at 100 mg/kg againstColon 26 cells in balb/C mice; type: functional, organism-based; design: dose 100 mg/kg; conditions: Mus musculus; method in brief: as §6
# B16 [11] = test: Percent survivors when compound administered at 25 mg/kg against B-16 melanoma cells in […] mice; type: functional, organism-based; design: dose 25 mg/kg; conditions: Mus musculus; method in brief: as §1
# P388 [12] = test: Percent increase in life span when compound administered at 25.5 mg/kg against P388 leukemia cells in BDF1 mice; type: functional, organism-based; design: dose 25.5 mg/kg; conditions: Mus musculus; method in brief: as §3
# P388 [13] = test: Percent survivors when compound administered at 25.5 mg/kg against P388 leukemia cells in BDF1 mice; type: functional, organism-based; design: dose 25.5 mg/kg; conditions: Mus musculus; method in brief: as §5
# Colon 26 [14] = test: Percent survivors when compound administered at 6.2 mg/kg against Colon 26 cells in balb/C mice; type: functional, organism-based; design: dose 6.2 mg/kg; conditions: Mus musculus; method in brief: as §6
# Colon 26 [15] = test: Percent in life span when compound administered at 6.2 mg/kg against Colon 26 cells in balb/C mice; type: functional, organism-based; design: dose 6.2 mg/kg; conditions: Mus musculus; method in brief: as §4
# L1210 [16] = test: Percent survivors when compound administered at 12.5 mg/kg against L1210 leukemia cells in BDF1 mice; type: functional, organism-based; design: dose 12.5 mg/kg; conditions: Mus musculus; method in brief: as §5
# B16 [17] = test: Percent survivors when compound administered at 0.4 mg/kg against B-16 melanoma cells in […] mice; type: functional, organism-based; design: dose 0.4 mg/kg; conditions: Mus musculus; method in brief: as §1
# P388 [18] = test: Percent increase in life span when compound administered at 6.2 mg/kg against P388 leukemia cells in BDF1 mice; type: functional, organism-based; design: dose 6.2 mg/kg; conditions: Mus musculus; method in brief: as §3
# Colon 26 [19] = test: Percent survivors when compound administered at 1 mg/kg againstColon 26 cells in balb/C mice; type: functional, organism-based; design: dose 1 mg/kg; conditions: Mus musculus; method in brief: as §6
# L1210 [20] = test: Percent increase in life span when compound administered at 50 mg/kg against L1210 cisplatin resistant leukemia cells in BDF1 mice; IA=inactive; type: functional, organism-based; design: dose 50 mg/kg; conditions: Mus musculus; method in brief: as §3
# B16 [21] = test: Percent increase in life span when compound administered at 0.4 mg/kg against B-16 melanoma cells in […] mice; type: functional, organism-based; design: dose 0.4 mg/kg; conditions: Mus musculus; method in brief: as §2
# L1210 [22] = test: Percent survivors when compound administered at 50 mg/kg against L1210 cisplatin resistant leukemia cells in BDF1 mice; IA=inactive; type: functional, organism-based; design: dose 50 mg/kg; conditions: Mus musculus; method in brief: as §5
# Colon 26 [23] = test: Percent in life span when compound administered at 1 mg/kg againstColon 26 cells in balb/C mice; type: functional, organism-based; design: dose 1 mg/kg; conditions: Mus musculus; method in brief: as §4
# L1210 [24] = test: Percent increase in life span when compound administered at 6.2 mg/kg against L1210 leukemia cells in BDF1 mice; type: functional, organism-based; design: dose 6.2 mg/kg; conditions: Mus musculus; method in brief: as §3
# P388 [25] = test: Percent survivors when compound administered at 6.2 mg/kg against P388 leukemia cells in BDF1 mice; type: functional, organism-based; design: dose 6.2 mg/kg; conditions: Mus musculus; method in brief: as §5
# [26] = Water solubility was determined; type: ADME; conditions: buffer
# P388 [27] = test: Percent survivors when compound administered at 200 mg/kg against P388 leukemia cells in BDF1 mice; type: functional, organism-based; design: dose 200 mg/kg; conditions: Mus musculus; method in brief: as §5
# P388 [28] = test: Percent increase in life span when compound administered at 200 mg/kg against P388 leukemia cells in BDF1 mice; type: functional, organism-based; design: dose 200 mg/kg; conditions: Mus musculus
# Colon 26 [29] = test: Percent in life span when compound administered at 50 mg/kg againstColon 26 cells in balb/C mice; type: functional, organism-based; design: dose 50 mg/kg; conditions: Mus musculus; method in brief: as §6
# P388 [30] = test: Percent survivors when compound administered at 100 mg/kg against P388 leukemia cells in BDF1 mice; type: functional, organism-based; design: dose 100 mg/kg; conditions: Mus musculus; method in brief: as §5
# Mus musculus = test: Tumor weight inhibition against human mammary MX-1 in Athymic mice after 50 mg/kg optimal dose; type: functional, organism-based; design: dose 50 mg/kg; conditions: at 50 mg/kg
# L1210 [31] = test: Percent increase in life span when compound administered at 12.5 mg/kg against L1210 leukemia cells in BDF1 mice; type: functional, organism-based; design: dose 12.5 mg/kg; conditions: Mus musculus; method in brief: as §3
# P388 [32] = test: Percent increase in life span when compound administered at 100 mg/kg against P388 leukemia cells in BDF1 mice; type: functional, organism-based; design: dose 100 mg/kg; conditions: Mus musculus; method in brief: as §3
substance,measurement,setting,value
"Platinum:Formic acid 9-formyloxy-2,4-dioxa-8,10-diaza-spiro[5.5]undec-9-yl ester",Increase,B16 [1],61%
same,Increase,B16 [2],64% and 84%
same,Increase,L1210 [3],168%
same,Survivors,B16 [4],3%
same,Increase,Colon 26 [5],127%
same,Survivors,L1210 [6],33%
same,Survivors,L1210 [7],50%
same,Survivors,Colon 26 [8],0%
same,Increase,L1210 [9],172%
same,Survivors,Colon 26 [10],3%
same,Survivors,B16 [11],0%
"Platinum:8,8-Dichloro-1,3-dioxa-7,9-diaza-spiro[4.5]decane",Increase,P388 [12],160%
same,Survivors,P388 [13],0%
same,Survivors,Colon 26 [14],0%
same,Increase,Colon 26 [15],50%
same,Survivors,L1210 [16],0%
CISPLATIN,Survivors,B16 [17],0%
same,Increase,P388 [18],140%
same,Survivors,Colon 26 [19],17%
same,Increase,L1210 [20],inactive
same,Increase,B16 [21],36%
same,Survivors,L1210 [22],inactive
same,Increase,Colon 26 [23],47%
same,Increase,L1210 [24],96%
same,Survivors,P388 [25],17%
"Platinum:2,4,10,15-Tetraoxa-8,16-diaza-dispiro[5.2.6.2]heptadecane-11,14-dione",Water solubility,[26],10000 µg/mL
"Platinum:Formic acid 9-formyloxy-3-methyl-2,4-dioxa-8,10-diaza-spiro[5.5]undec-9-yl ester",Increase,B16 [2],62%
same,Survivors,P388 [27],5%
same,Increase,P388 [28],173%
same,Survivors,B16 [11],0%
CARBOPLATIN,Increase,Colon 26 [29],85%
same,Increase,L1210 [20],inactive
same,Survivors,P388 [30],6%
same,Survivors,L1210 [22],inactive
same,inhibition,Mus musculus,90%
same,Survivors,Colon 26 [8],17%
same,Increase,L1210 [31],35%
same,Increase,P388 [32],144%
